The target in data set [1] is T1, Nociceptin receptor (Homo sapiens, UniProt P41146). Kind of data set: Displacement of [3H]N/OFQ from human NOP receptor expressed in HEK293 cells after 45 mins by scintillation proximity assay. The data set is classed as cell-based. An outline of the steps: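 HEK-293 membranes bearing recombinant hNOP receptor (8.3 μg) were incubated at 25 °C for 45 min with 0.4 nM [3H]N/OFQ and WGA-SPA beads. Buffer was 50 mM HEPES, pH 7.4, with 10 mM MgCl2 and 1 mM EDTA. Six concentrations, 10⁻¹¹–10⁻⁵ M, were run in duplicate; NSB with 1 μM N/OFQ. IC50 by nonlinear regression; Ki = IC50/(1+[L]/KD), KD 0.135 nM.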
T1 sequence (P41146 whole entry): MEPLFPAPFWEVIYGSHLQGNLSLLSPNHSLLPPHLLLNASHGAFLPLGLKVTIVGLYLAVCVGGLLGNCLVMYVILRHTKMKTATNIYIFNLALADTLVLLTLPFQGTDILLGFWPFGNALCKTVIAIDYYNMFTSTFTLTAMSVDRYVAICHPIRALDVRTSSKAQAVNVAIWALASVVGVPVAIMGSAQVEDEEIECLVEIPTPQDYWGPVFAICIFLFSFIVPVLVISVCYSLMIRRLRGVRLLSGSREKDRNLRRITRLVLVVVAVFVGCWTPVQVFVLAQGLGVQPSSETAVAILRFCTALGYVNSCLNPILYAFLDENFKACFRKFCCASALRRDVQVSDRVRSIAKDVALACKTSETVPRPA
A general note: In a radioligand displacement assay an active substance lowers the binding of a labelled ligand.

A further data set deals with Mu-type opioid receptor (Homo sapiens, UniProt P35372). In words: Displacement of [3H]DAMGO from human mu opioid receptor expressed in CHOK1 cells after 45 mins by scintillation proximity assay. The data set is classed as cell-based, CHO-K1.
Mu-type opioid receptor, sequence (P35372 whole entry): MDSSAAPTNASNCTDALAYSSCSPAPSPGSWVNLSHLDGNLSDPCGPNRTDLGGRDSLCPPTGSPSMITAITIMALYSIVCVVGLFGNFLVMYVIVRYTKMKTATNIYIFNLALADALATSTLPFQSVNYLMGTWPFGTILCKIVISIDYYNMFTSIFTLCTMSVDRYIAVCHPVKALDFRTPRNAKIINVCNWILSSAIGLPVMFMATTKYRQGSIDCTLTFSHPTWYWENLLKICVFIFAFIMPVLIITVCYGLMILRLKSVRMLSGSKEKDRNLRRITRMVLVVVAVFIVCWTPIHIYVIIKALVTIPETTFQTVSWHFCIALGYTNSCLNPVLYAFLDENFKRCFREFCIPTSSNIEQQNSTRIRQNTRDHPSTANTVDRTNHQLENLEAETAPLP
The target of data set [2] is T1, Nociceptin receptor. In words: Antagonist activity at human NOP receptor expressed in HEK293 cells assessed as inhibition of N/OFQ-induced [35S]GTPgammaS binding after 1.5 hrs by scintillation proximity assay. The data set is classed as functional, cell-based. The procedure, abridged:
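Membranes from HEK-293 cells expressing hNOP receptor were incubated 1.5 h at 25 °C with 10 nM N/OFQ, 400 pM [35S]GTPγS, 5 μM GDP and WGA-SPA beads. Buffer was 20 mM HEPES, 100 mM NaCl, 5 mM MgCl2 and 1 mM EDTA, pH 7.4. Six compound concentrations from 0.1 nM to 10 μM were run in duplicate. Basal binding was measured without ligands; NSB with 10 μM unlabeled GTPγS. Read by scintillation counting; IC50 derived.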
On the technique in general: GTPγS is a poorly hydrolysed GTP analogue; its binding reports G protein activation.

Data set [3] in a line: Half life in human liver microsomes at 1 uM by HPLC-MS/MS analysis. The data set is classed as ADME. An outline of the steps:
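Substrate at 1.0 μM was incubated at 37 °C in pooled human liver microsomes (1.0 mg/mL protein) with 3.3 mM MgCl2, 0.1 M NaKHPO4 (pH 7.4) and an NADPH-regenerating system.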

The test system of another data set is HEK293. In words: Selectivity ratio of Ki for human mu opioid receptor expressed in CHOK1 cells to Ki for human NOP receptor expressed in HEK293 cells. The data set is classed as cell-based.
Data set [4] deals with Voltage-gated inwardly rectifying potassium channel KCNH2 (Homo sapiens, UniProt Q12809). In words: Displacement of [3H]dofetilide from human ERG channel expressed in HEK293 cells after 60 mins by liquid scintillation counting method. It is filed as cell-based.
Voltage-gated inwardly rectifying potassium channel KCNH2, sequence (Q12809 whole entry): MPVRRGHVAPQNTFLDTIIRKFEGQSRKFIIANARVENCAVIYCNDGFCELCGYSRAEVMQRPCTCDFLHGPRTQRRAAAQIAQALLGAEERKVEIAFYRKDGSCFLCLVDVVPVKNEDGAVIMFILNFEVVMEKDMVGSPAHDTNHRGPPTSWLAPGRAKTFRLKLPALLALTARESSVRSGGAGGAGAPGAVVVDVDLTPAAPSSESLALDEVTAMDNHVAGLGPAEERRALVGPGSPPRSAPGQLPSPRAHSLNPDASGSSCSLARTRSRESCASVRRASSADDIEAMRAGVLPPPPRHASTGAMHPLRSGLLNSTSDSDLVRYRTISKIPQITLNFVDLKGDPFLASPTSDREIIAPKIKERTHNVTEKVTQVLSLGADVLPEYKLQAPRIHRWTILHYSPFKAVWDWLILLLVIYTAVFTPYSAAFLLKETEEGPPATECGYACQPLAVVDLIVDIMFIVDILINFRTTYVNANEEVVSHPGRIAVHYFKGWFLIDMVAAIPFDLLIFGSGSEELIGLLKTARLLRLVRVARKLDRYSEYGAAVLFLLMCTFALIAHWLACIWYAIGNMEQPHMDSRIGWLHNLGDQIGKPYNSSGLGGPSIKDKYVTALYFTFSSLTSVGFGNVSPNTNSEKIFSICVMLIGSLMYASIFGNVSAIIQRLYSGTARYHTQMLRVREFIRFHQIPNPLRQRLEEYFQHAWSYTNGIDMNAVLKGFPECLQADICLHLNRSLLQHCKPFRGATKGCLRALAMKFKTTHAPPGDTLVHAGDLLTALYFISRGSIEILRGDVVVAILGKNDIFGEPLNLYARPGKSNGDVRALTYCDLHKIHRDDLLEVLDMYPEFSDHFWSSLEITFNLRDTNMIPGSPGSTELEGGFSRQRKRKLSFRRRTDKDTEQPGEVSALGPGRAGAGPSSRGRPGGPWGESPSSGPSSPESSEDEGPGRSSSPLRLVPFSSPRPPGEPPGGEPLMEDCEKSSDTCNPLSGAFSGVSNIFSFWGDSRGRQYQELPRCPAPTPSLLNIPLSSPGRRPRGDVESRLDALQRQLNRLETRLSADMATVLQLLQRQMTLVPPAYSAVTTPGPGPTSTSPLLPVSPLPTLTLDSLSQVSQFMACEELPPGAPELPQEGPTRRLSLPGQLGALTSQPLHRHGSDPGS
A further data set addresses hERG (KCNH2) (Homo sapiens, UniProt Q12809). In words: Displacement of [3H]dofetilide from human ERG channel expressed in HEK293 cells at 1 uM after 60 mins by liquid scintillation counting method. Conditions: HEK293 cells that express hERG, probe [3H]dofetilide. The data set is classed as cell-based.

A value given as a limit tells only on which side of the number the result lay.

What is called Ki is the dissociation constant of the complex between target and ligand, obtained from inhibition or displacement. One may read the IC50 as the midpoint of a concentration-inhibition curve. By half-life is commonly meant the time in which the quantity being followed falls by half. Lower therefore signals rapid decline. One may read the inhibition as the change of the read-out against control, counted positive when it falls. A higher inhibition goes with a response far below the control.

hERG (KCNH2), sequence (Q12809 whole entry): as above

For the molecule `Oc1ccc(Cl)c2c1CNC(CN1CCC3(CCc4ccccc43)CC1)C2` (stereo not drawn), the inhibitory constant (Ki) worked out at 0.0022 µM on Nociceptin receptor [1] and 0.0688 µM at Mu-type opioid receptor. At Nociceptin receptor [2], the IC50 was 0.0213 µM. In data set [3], the half-life at 1 µM turned out to be 15.3 min.
Take `CC(=O)N1Cc2ccccc2CC1CN1CCC2(CCc3ccccc32)CC1` (stereo not drawn): the results for the Ki at Nociceptin receptor [1] and at Mu-type opioid receptor were 0.0298 µM and 0.0744 µM, respectively. Further, the Ratio Ki in the data set on HEK293 came out at 2.5. In data set [4], this molecule returned a half-inhibitory concentration (IC50) of 0.5 µM.
`CN1Cc2ccccc2CC1CN1CCC2(CCc3ccccc32)CC1` (stereo not drawn): the Ki at Nociceptin receptor [1] was determined as 0.0189 µM; on Mu-type opioid receptor it was 0.0582 µM. In addition, the Ratio Ki in the data set on HEK293 stood at 3.08.
Regarding `Cc1cc(F)ccc1C1CCN(CC2Cc3ccccc3CN2)CC1` (stereo not drawn), the inhibition constant Ki on Nociceptin receptor [1] turned out to be 0.00356 µM; on Mu-type opioid receptor it was 0.342 µM. For the same molecule, in the data set on HEK293, the Ratio Ki is 96.1. Further, the IC50 at Nociceptin receptor [2] was 0.0588 µM; in data set [4], 0.2 µM. Also, in data set [3], the half-life at 1 µM was determined as 6.9 min.
Regarding `Cc1cc(F)ccc1C1CCN(CC2Cc3c(Cl)ccc(O)c3CN2)CC1` (stereo not drawn), the Ki is 0.00303 µM on Nociceptin receptor [1] and more than 0.45 µM on Mu-type opioid receptor. Besides, the Ratio Ki in the data set with HEK293 is more than 143. The IC50 stood at 0.0287 µM on Nociceptin receptor [2] and 0.97 µM in data set [4]. Moreover, the half-life at 1 µM in data set [3] came out at 21.6 min.
Take `Oc1ccc(Br)c2c1CNC(CN1CCC3(CCc4ccccc43)CC1)C2` (stereo not drawn): the Ki on Nociceptin receptor [1] worked out at 0.00174 µM; at Mu-type opioid receptor, 0.139 µM. Further, on Nociceptin receptor [2], the IC50 was determined as 0.0351 µM. The molecule also came in with a half-life at 1 µM in data set [3] of 9.6 min.
`NC(=O)N1Cc2ccccc2CC1CN1CCC2(CCc3ccccc32)CC1` (stereo not drawn): the Ki at Nociceptin receptor [1] amounted to 0.0181 µM; on Mu-type opioid receptor it was 0.108 µM. The Ratio Ki with HEK293 was 5.97.
`c1ccc2c(c1)CC(CN1CCC3(CCc4ccccc43)CC1)CO2` (stereo not drawn): the figures for the Ki on Nociceptin receptor [1] and on Mu-type opioid receptor were 0.00565 µM and 0.0491 µM, respectively. In the data set on HEK293, the Ratio Ki amounted to 8.69. The values for the IC50 (at Nociceptin receptor [2]; in data set [4]) were 0.122 µM and 1.5 µM, respectively. Besides, the half-life at 1 µM in data set [3] amounted to 3.1 min.
Consider `CN1C(=O)c2ccccc2CC1CN1CCC2(CCc3ccccc32)CC1` (stereo not drawn), for which the values for the inhibition constant (Ki) on Nociceptin receptor [1] and on Mu-type opioid receptor were more than 0.25 µM and 0.231 µM, respectively. Moreover, in the data set on HEK293, the Ratio Ki was less than 0.924. This molecule also came in with an IC50 in data set [4] of 6.96 µM.
As for `O=C(C1Cc2ccccc2CN1)N1CCC2(CCc3ccccc32)CC1` (stereo not drawn), the results for the Ki on Nociceptin receptor [1] and at Mu-type opioid receptor were more than 0.25 µM and more than 0.45 µM, respectively.
For the molecule `c1ccc2c(c1)CNC(CN1CCC3(CCc4ccccc43)CC1)C2` (stereo not drawn), the inhibition constant (Ki) at Nociceptin receptor [1] was 0.0085 µM; on Mu-type opioid receptor, 0.225 µM. The Ratio Ki in the data set on HEK293 is 26.5. In addition, the results for the IC50 (at Nociceptin receptor [2]; in data set [4]) were 0.248 µM and more than 1.5 µM, respectively. In data set [3], the half-life at 1 µM is 6.6 min.
In the case of `Oc1cccc2c1CNC(CN1CCC3(CCc4ccccc43)CC1)C2` (stereo not drawn), the results for the inhibitory constant (Ki) at Nociceptin receptor [1] and at Mu-type opioid receptor were 0.0024 µM and 0.288 µM, respectively. In addition, the Ratio Ki in the data set on HEK293 came to 120. The values for the half-maximal inhibitory concentration (IC50) (at Nociceptin receptor [2]; in data set [4]) were 0.0539 µM and 0.94 µM, respectively. The half-life at 1 µM in data set [3] worked out at 12.2 min.
With `c1ccc2c(c1)CCC(CN1CCC3(CCc4ccccc43)CC1)C2` (stereo not drawn), the Ki at Nociceptin receptor [1] is 0.00555 µM; on Mu-type opioid receptor, 0.289 µM. Moreover, the Ratio Ki with HEK293 amounted to 52.1. Besides, on Nociceptin receptor [2], the IC50 amounted to 0.683 µM. In addition, the inhibition at 1 h, 1 µM on hERG (KCNH2) was 71%.
Turning to `Oc1ccc2c(c1)CC(CN1CCC3(CCc4ccccc43)CC1)NC2` (stereo not drawn), the inhibition constant Ki at Nociceptin receptor [1] worked out at 0.0102 µM; at Mu-type opioid receptor it was 0.392 µM. Besides, the IC50 at Nociceptin receptor [2] stood at 0.227 µM. Further, the half-life at 1 µM in data set [3] is 18 min.

Values taken from ChEMBL document CHEMBL3785031, “Discovery of small-molecule nonpeptide antagonists of nociceptin/orphanin FQ receptor: The studies of design, synthesis, and structure-activity relationships for (4-arylpiperidine substituted-methyl)-[bicyclic (hetero)cycloalkanobenzene] derivatives” (Eur J Med Chem, 2016).
